Data taken from paper PMC6358549 (Molecular Metabolism, 2018).
Where two headings read alike, the source gives them in different places. Blank lines part the entries; values can stand above or below the substance they belong to. No end group written: not given here.

Assays:
[1] = general statement in the discussion, no reference given; cited from earlier work
rat GIPR = conditions: cited from earlier work
healthy human volunteers = conditions: cited from earlier work
hGIPR [2] = target: T1, hGIPR (Homo sapiens, UniProt P48546); test: cAMP-response-element luciferase reporter gene assay, agonism at human GIPR; type: cell-based; conditions: Figure 5B
T1 sequence (P48546 22-466): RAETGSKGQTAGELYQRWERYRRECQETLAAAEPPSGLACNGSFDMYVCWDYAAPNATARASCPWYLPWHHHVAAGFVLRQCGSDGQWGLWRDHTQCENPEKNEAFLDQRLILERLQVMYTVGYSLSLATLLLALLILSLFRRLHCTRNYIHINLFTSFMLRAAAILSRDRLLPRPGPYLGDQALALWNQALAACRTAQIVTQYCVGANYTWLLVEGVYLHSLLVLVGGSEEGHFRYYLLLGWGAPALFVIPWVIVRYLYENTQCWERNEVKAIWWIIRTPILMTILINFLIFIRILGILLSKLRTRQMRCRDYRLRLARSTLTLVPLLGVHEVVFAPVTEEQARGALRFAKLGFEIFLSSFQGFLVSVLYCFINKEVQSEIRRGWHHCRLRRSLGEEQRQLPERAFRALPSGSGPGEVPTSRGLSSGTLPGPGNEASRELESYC

mGIPR = target: T2, mGIPR (Mus musculus, UniProt Q0P543); test: cAMP-response-element luciferase reporter gene assay, agonism at mouse GIPR; type: cell-based; conditions: Figure 5D
T2 sequence (Q0P543 19-460): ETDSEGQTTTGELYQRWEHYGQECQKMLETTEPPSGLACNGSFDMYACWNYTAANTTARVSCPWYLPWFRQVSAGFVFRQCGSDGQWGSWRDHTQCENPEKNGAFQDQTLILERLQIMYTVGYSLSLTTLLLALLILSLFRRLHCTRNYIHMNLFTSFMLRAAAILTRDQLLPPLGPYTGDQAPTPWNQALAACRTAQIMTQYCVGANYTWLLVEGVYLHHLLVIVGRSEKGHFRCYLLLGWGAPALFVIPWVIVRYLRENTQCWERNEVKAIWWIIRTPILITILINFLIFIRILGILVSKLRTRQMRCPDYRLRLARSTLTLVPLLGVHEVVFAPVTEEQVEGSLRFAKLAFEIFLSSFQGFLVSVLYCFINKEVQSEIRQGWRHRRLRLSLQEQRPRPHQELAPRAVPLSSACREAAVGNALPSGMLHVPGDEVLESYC

hGIPR [3] = target: T1, hGIPR; test: luciferase reporter gene assay, antagonism at human GIPR; type: cell-based; conditions: co-incubated with native GIP at its EC50; 1% ovalbumin; Figure 5A
Outline: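 HEK293 or BHK cells overexpressing the human receptor with a CRE-linked firefly luciferase reporter were serum-deprived for 16 h. They were then incubated 5 h at 37 °C, 5% CO2 with native GIP at constant concentration plus serial dilutions of test compound. Luminescence was read after adding luciferase substrate. Each concentration was run in duplicate, and potency was fitted per experiment by non-linear three-parameter regression.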

mouse GLP-1R = target: T3, mouse GLP-1R (Mus musculus, UniProt O35659); test: luciferase reporter gene assay, antagonism at mouse GLP-1R; type: cell-based; conditions: native hormone at EC90; Figure 5E
T3 sequence (O35659 22-463): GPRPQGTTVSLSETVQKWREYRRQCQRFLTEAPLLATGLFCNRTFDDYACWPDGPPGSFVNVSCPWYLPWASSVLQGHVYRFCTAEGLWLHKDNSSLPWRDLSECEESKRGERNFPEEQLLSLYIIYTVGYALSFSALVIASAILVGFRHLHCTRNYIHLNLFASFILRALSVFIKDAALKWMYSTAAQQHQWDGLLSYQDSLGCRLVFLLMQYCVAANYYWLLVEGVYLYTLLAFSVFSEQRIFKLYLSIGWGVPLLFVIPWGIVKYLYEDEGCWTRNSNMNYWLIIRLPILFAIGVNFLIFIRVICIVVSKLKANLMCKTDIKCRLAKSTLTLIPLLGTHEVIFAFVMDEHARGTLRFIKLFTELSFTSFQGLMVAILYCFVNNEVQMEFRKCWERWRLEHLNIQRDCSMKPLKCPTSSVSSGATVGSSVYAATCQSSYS

[4] = target: mouse glucagon receptor (GcgR) (Mus musculus, UniProt Q61606); test: luciferase reporter gene assay, antagonism at mouse glucagon receptor; type: cell-based; conditions: native hormone at EC90; Figure 5
Sequence of mouse glucagon receptor (GcgR) (Q61606 27-485): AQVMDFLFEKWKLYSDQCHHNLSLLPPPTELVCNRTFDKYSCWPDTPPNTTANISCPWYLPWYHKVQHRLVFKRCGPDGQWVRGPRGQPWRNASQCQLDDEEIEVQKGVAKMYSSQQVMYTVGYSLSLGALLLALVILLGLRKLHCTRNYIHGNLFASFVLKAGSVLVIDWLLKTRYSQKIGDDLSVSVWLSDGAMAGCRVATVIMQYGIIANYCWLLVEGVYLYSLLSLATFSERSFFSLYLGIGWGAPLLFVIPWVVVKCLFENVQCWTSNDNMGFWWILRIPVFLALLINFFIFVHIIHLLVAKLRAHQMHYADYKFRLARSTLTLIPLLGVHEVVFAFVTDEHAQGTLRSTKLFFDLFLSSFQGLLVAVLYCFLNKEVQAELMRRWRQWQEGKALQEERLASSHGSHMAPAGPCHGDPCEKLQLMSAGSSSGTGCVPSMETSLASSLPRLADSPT

DIO mice = test: body weight change on chronic treatment of DIO mice; type: in vivo, mouse
[5] = aqueous solubility and aggregation; type: physicochemical; conditions: statement in the discussion, method not given

Substance: Native, full-length GIP: native, full-length GIP
aggregation in liquid formulations [1]: prone to aggregation
aqueous solubility [1]: limited aqueous solubility

Substance: hGIP (3–30)-NH2: peptide-based GIPR antagonist from the literature (EGTFISDYSIAMDKIHQQDFVNWLLAQK-NH2; UniProt P09681 54-81, looked up, fragment)
affinity for the rat GIPR relative to hGIPR (rat GIPR): substantially reduced affinity
insulinotropic response to GIP co-infusion (healthy human volunteers): blocked a majority of the insulinotropic response

hGIPR antagonism (hGIPR [3]): potent antagonism
aqueous solubility [5]: sufficient aqueous solubility
Substance: hGIP(5–42) N^αAc K10[γEγE-C16] Arg18 [acyl GIPR antagonist]
partial agonism at hGIPR (hGIPR [2]): did not exhibit any degree of partial agonism
partial agonism at mGIPR (mGIPR): did not exhibit any degree of partial agonism
cross-reactive antagonism to mouse GLP-1R (mouse GLP-1R): did not demonstrate any cross-reactive antagonism
cross-reactive antagonism to mouse glucagon receptor (GcgR) [4]: did not demonstrate any cross-reactive antagonism
change in body weight relative to vehicle controls (DIO mice; daily sc 300 nmol/kg or 1 μmol/kg for ten days, N = 8): did not cause any measurable change in body weight

Substance: liraglutide [reference compound]
body weight lowered by (DIO mice; daily sc liraglutide 10 nmol/kg, Figure 5H): 10.9%
